Legend:
L1210 [1] = assay: Antitumor activity in the mice with intraperitoneal implanted L1210 lymphoid leukemia at the dose of 25 mg/kg/day x 5 was determined as mean survival of treated group compared to untreated; 18/9.5; format: functional, Mus musculus
Procedure, shortened: (§1)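 C3D2F1/J female mice (C3H/HeJ female × DBA/2J male), groups of six to eight, average weight 25 g. Inoculated ip with 1 × 10^6 L1210 ascites cells taken from DBA/2Ha donor mice bearing 3-5 day old tumors. Compounds were dissolved in 0.154 N NaOH, neutralized with 0.154 N HCl (final 0.9% NaCl), and given ip daily for 5 days from 24 h post-implant. Median survival T/C; ILS = (T/C − 1) × 100; 30-day survivors counted.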

L1210 [2] = assay: Antitumor activity in the mice with intraperitoneal implanted L1210 lymphoid leukemia at the dose of 50 mg/kg/day x 5 was determined as mean survival of treated group compared to untreated; 20.5/8.5; format: functional, Mus musculus
L1210 [3] = assay: Antitumor activity in the mice with intraperitoneal implanted L1210 lymphoid leukemia at the dose 50 mg/kg/day x 5 was determined and number of animals survived on 30 th day were reported; 0/8; format: functional, Mus musculus
Procedure, shortened: (§2)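 Female C3D2F1/J mice (C3H/HeJ × DBA/2J), groups of six to eight, average weight 25 g. Each mouse got 1 × 10^6 L1210 ascites cells ip, taken from DBA/2Ha donor mice bearing 3-5 day tumors. Compound was dissolved in 0.154 N NaOH and neutralized with 0.154 N HCl (final 0.9% NaCl). Dosed ip daily ×5, starting 24 h after implant. Recorded body weight change on day 8, survival range, median survival and 30-day survivors. ILS = (T/C − 1) × 100.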

L1210 [4] = assay: Antitumor activity in the mice with intraperitoneal implanted L1210 lymphoid leukemia at the dose of 100 mg/kg/day x 5 was determined as median survival of treated group compared to untreated; 16/11
L1210 [5] = assay: Antitumor activity in the mice with intraperitoneal implanted L1210 lymphoid leukemia at the dose 50 mg/kg/day x 5 was determined as percentage increase in the life span as compared with control tumor bearers; format: functional; details: Mus musculus, L1210, ip; procedure, shortened: as §1
L1210 [6] = assay: Antitumor activity in the mice with intraperitoneal implanted L1210 lymphoid leukemia at the dose 75 mg/kg/day x 5 was determined as Survival time in days; Range is 18-37 days; format: functional, Mus musculus; procedure, shortened: as §1
L1210 [7] = assay: Antitumor activity in the mice with intraperitoneal implanted L1210 lymphoid leukemia at the dose 75 mg/kg/day x 5 was determined and number of animals survived on 30 th day were reported; 3/8; format: functional, Mus musculus; procedure, shortened: as §1
L1210 [8] = assay: Antitumor activity in mice with intraperitoneal implanted L1210 lymphoid leukemia at the dose 50 mg/kg/day x 5 was determined as weight change (g/mouse) on 8th day; format: functional
Procedure, shortened: (§3)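 C3D2F1/J female mice (C3H/HeJ × DBA/2J), groups of six to eight, average 25 g, inoculated ip with 1 × 10^6 L1210 ascites cells taken from DBA/2Ha donor mice carrying 3-5 day tumors. Compound dissolved in 0.154 N NaOH, then neutralized with 0.154 N HCl to give 0.9% NaCl. Given ip daily for 5 consecutive days starting 24 h after implantation. Body weight change per mouse recorded on day 8.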

L1210 [9] = assay: Antitumor activity in the mice with intraperitoneal implanted L1210 lymphoid leukemia at the dose of 75 mg/kg/day x 5 was determined as mean survival of treated group compared to untreated; 28.5/9.5; format: functional, Mus musculus
L1210 [10] = assay: Antitumor activity in the mice with intraperitoneal implanted L1210 lymphoid leukemia at the dose 25 mg/kg/day x 5 was determined as percentage increase in the life span as compared with control tumor bearers; format: functional; details: Mus musculus, L1210, ip; procedure, shortened: as §2
L1210 [11] = assay: Antitumor activity in the mice with intraperitoneal implanted L1210 lymphoid leukemia at the dose 25 mg/kg/day x 5 was determined as Survival time in days; Range is 14-27 days; format: functional, Mus musculus; procedure, shortened: as §2
L1210 [12] = assay: Antitumor activity in the mice with intraperitoneal implanted L1210 lymphoid leukemia at the dose 75 mg/kg/day x 5 was determined as percentage increase in the life span as compared with control tumor bearers; format: functional; details: Mus musculus, L1210, ip; procedure, shortened: as §1
L1210 [13] = assay: Antitumor activity in mice with intraperitoneal implanted L1210 lymphoid leukemia at the dose 75 mg/kg/day x 5 was determined as weight change (g/mouse) on 8th day; format: functional; procedure, shortened: as §3
L1210 [14] = assay: Antitumor activity in the mice with intraperitoneal implanted L1210 lymphoid leukemia at the dose 100 mg/kg/day x 5 was determined as percentage increase in the life span as compared with control tumor bearers; format: functional; details: Mus musculus, L1210, ip; procedure, shortened: as §2
L1210 [15] = assay: Antitumor activity in mice with intraperitoneal implanted L1210 lymphoid leukemia at the dose 25 mg/kg/day x 5 was determined as weight change (g/mouse) on 8th day; format: functional; procedure, shortened: as §3
L1210 [16] = assay: Antitumor activity in the mice with intraperitoneal implanted L1210 lymphoid leukemia at the dose 18.7 and 26.6 mg/kg/day x 5 was determined as percentage increase in the life span as compared with control tumor bearers; format: functional, Mus musculus; procedure, shortened: as §2
L1210 [17] = assay: Antitumor activity in the mice with intraperitoneal implanted L1210 lymphoid leukemia at the dose 9.2 and 13.2 mg/kg/day x 5 was determined as Survival time in days; Range is 13-24 days; format: functional, Mus musculus; procedure, shortened: as §1
L1210 [18] = assay: Antitumor activity in the mice with intraperitoneal implanted L1210 lymphoid leukemia at the dose 9.2 and 13.2 mg/kg/day x 5 was determined and number of animals survived on 30 th day were reported; 0/6; format: functional, Mus musculus; procedure, shortened: as §1
L1210 [19] = assay: Antitumor activity in mice with intraperitoneal implanted L1210 lymphoid leukemia at the dose 100 mg/kg/day x 5 was determined as weight change (g/mouse) on 8th day; format: functional; procedure, shortened: as §3
L1210 [20] = assay: Antitumor activity in the mice with intraperitoneal implanted L1210 lymphoid leukemia at the dose 50 mg/kg/day x 5 was determined as Survival time in days; Range is 14-23 days; format: functional, Mus musculus; procedure, shortened: as §2
L1210 [21] = assay: Antitumor activity in the mice with intraperitoneal implanted L1210 lymphoid leukemia at the dose 100 mg/kg/day x 5 was determined and number of animals survived on 30 th day were reported; 0/6; format: functional, Mus musculus; procedure, shortened: as §2
L1210 [22] = assay: Antitumor activity in the mice with intraperitoneal implanted L1210 lymphoid leukemia at the dose 9.2 and 13.2 mg/kg/day x 5 was determined as percentage increase in the life span as compared with control tumor bearers; format: functional, Mus musculus; procedure, shortened: as §1
L1210 [23] = assay: Antitumor activity in the mice with intraperitoneal implanted L1210 lymphoid leukemia at the dose 18.7 and 26.6 mg/kg/day x 5 was determined and number of animals survived on 30 th day were reported; 0/8; format: functional, Mus musculus; procedure, shortened: as §2
L1210 [24] = assay: In Vitro evaluation for the antiproliferative activity by observing the growth inhibition of L1210 lymphoid leukemia cells in culture at 72 hour; format: functional, Mus musculus
Procedure, shortened: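 Growth of L1210 lymphoid leukemia cells in culture measured by Trypan blue exclusion of viable cells after 72 h of drug exposure. ED50 is the concentration giving 50% growth inhibition. In some runs the compound was first preincubated in medium at 37 °C for 24 or 48 h before the assay.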

L1210 [25] = assay: Antitumor activity in the mice with intraperitoneal implanted L1210 lymphoid leukemia at the dose 100 mg/kg/day x 5 was determined as Survival time in days; Range is 10-16 days; format: functional, Mus musculus; procedure, shortened: as §2
L1210 [26] = assay: Antitumor activity in the mice with intraperitoneal implanted L1210 lymphoid leukemia at the dose 25 mg/kg/day x 5 was determined and number of animals survived on 30 th day were reported; 0/8; format: functional, Mus musculus; procedure, shortened: as §2
L1210 [27] = assay: Antitumor activity in the mice with intraperitoneal implanted L1210 lymphoid leukemia at the dose 9.2 and 14.5 mg/kg/day x 5 was determined and number of animals survived on 30 th day were reported; 0/6; format: functional, Mus musculus; procedure, shortened: as §1
L1210 [28] = assay: Antitumor activity in the mice with intraperitoneal implanted L1210 lymphoid leukemia at the dose 9.2 and 14.5 mg/kg/day x 5 was determined as percentage increase in the life span as compared with control tumor bearers; format: functional, Mus musculus; procedure, shortened: as §1
L1210 [29] = assay: Antitumor activity in the mice with intraperitoneal implanted L1210 lymphoid leukemia at the dose 17.7 and 27.7 mg/kg/day x 5 was determined as percentage increase in the life span as compared with control tumor bearers; format: functional, Mus musculus; procedure, shortened: as §2
L1210 [30] = assay: Antitumor activity in mice with intraperitoneal implanted L1210 lymphoid leukemia at the dose 9.2 and 14.5 mg/kg/day x 5 was determined as weight change (g/mouse) on 8th day; format: functional; procedure, shortened: as §2
L1210 [31] = assay: Antitumor activity in the mice with intraperitoneal implanted L1210 lymphoid leukemia at the dose of 9.2 and 14.5 mg/kg/day x 5 was determined as mean survival of treated group compared to untreated; 12/11; format: functional, Mus musculus
L1210 [32] = assay: Antitumor activity in the mice with intraperitoneal implanted L1210 lymphoid leukemia at the dose 17.7 and 27.7 mg/kg/day x 5 was determined and number of animals survived on 30 th day were reported; 0/8; format: functional, Mus musculus; procedure, shortened: as §2
L1210 [33] = assay: Antitumor activity in mice with intraperitoneal implanted L1210 lymphoid leukemia at the dose 17.7 and 27.7 mg/kg/day x 5 was determined as weight change (g/mouse) on 8th day; format: functional; procedure, shortened: as §2
L1210 [34] = assay: Antitumor activity in the mice with intraperitoneal implanted L1210 lymphoid leukemia at the dose 17.7 and 27.7 mg/kg/day x 5 was determined as Survival time in days; Range is 7-17 days; format: functional, Mus musculus; procedure, shortened: as §2
L1210 [35] = assay: Antitumor activity in the mice with intraperitoneal implanted L1210 lymphoid leukemia at the dose 9.2 and 14.5 mg/kg/day x 5 was determined as Survival time in days; Range is 12-16 days; format: functional, Mus musculus; procedure, shortened: as §1
L1210 [36] = assay: Antitumor activity in the mice with intraperitoneal implanted L1210 lymphoid leukemia at the dose of 17.7 and 27.7 mg/kg/day x 5 was determined as mean survival of treated group compared to untreated; 10.5/9.5; format: functional, Mus musculus; procedure, shortened: as §1

C[C@]12CCC(=O)C=C1CC[C@@H]1[C@@H]2CC[C@@]2(C)[C@H]1CC[C@]2(O)C(=O)COP(=O)(O)OC[C@H]1O[C@@H](n2ccc(N)nc2=O)[C@@H](O)[C@@H]1O
T/C (L1210 [1]): 18
T/C (L1210 [2]): 20.5
Survivors (L1210 [3]): 0
T/C (L1210 [4]): 16
ILS at 50 mg/kg/day (L1210 [5]): 141%
Survival time (L1210 [6]): 18 days
Survivors (L1210 [7]): 3
Weight change (L1210 [8]): -2.5 g mouse-1
T/C (L1210 [9]): 28.5
ILS at 25 mg/kg/day (L1210 [10]): 90%
Survival time (L1210 [11]): 14 days
ILS at 75 mg/kg/day (L1210 [12]): 200%
Weight change (L1210 [13]): 0.46 g mouse-1
ILS at 100 mg/kg/day (L1210 [14]): 46%
Weight change (L1210 [15]): 1.55 g mouse-1
ILS (L1210 [16]): 77%
Survival time (L1210 [17]): 13 days
Survivors (L1210 [18]): 0
Weight change (L1210 [19]): -3.82 g mouse-1
Survival time (L1210 [20]): 14 days
Survivors (L1210 [21]): 0
ILS (L1210 [22]): 59%
Survivors (L1210 [23]): 0
ED 50 (L1210 [24]): 80 nM
Survival time (L1210 [25]): 10 days
Survivors (L1210 [26]): 0

C[C@]12CCC(=O)C=C1CC[C@H]1[C@@H]3CC[C@](O)(C(=O)CO)[C@@]3(C)C[C@H](O)[C@@]12F.Nc1ccn([C@@H]2O[C@H](CO)[C@@H](O)[C@@H]2O)c(=O)n1
Survivors (L1210 [27]): 0
ILS (L1210 [28]): 9%
ILS (L1210 [29]): 11%
Weight change (L1210 [30]): -4.47 g mouse-1
T/C (L1210 [31]): 12
Survivors (L1210 [32]): 0
Weight change (L1210 [33]): -3.48 g mouse-1
Survival time (L1210 [34]): 7 days
Survival time (L1210 [35]): 12 days
T/C (L1210 [36]): 10.5

Source: ChEMBL document CHEMBL1121364, “Nucleoside conjugates as potential antitumor agents. 3. Synthesis and antitumor activity of 1-(beta-D-arabinofuranosyl)cytosine conjugates of corticosteroids” (1980)
